{"source": "ChEMBL document CHEMBL4038305", "about": "“Benzoxaborole Antimalarial Agents. Part 5. Lead Optimization of Novel Amide Pyrazinyloxy Benzoxaboroles and Identification of a Preclinical Candidate” (J Med Chem, 2017)", "key": {"Plasmodium berghei [1]": {"system": "Plasmodium berghei", "assay": "Antimalarial activity against Plasmodium berghei infected in Swiss Webster mouse assessed as mouse survival rate at 0.3 mg/kg administered once daily via oral gavage for 4 consecutive days beginning 1 hr after infection measured on day 8 post infection relative to control", "format": "functional", "procedure,_shortened": "(§1)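 Mice given an intraperitoneal injection of P. berghei-infected erythrocytes taken from a previously infected animal. Oral dosing once daily for 4 consecutive days, starting 1 h after infection. Vehicle: polyethylene glycol 300/propylene glycol/water (weight ratio 55/25/20). Percent survival recorded daily from day 4 to day 20. Chloroquine 30 mg/kg and vehicle-only groups served as controls.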"}, "Plasmodium berghei [2]": {"system": "Plasmodium berghei", "assay": "Antimalarial activity against Plasmodium berghei infected in Swiss Webster mouse assessed as mouse survival rate at 1 mg/kg administered once daily via oral gavage for 4 consecutive days beginning 1 hr after infection measured on day 7 post infection relative to control", "format": "functional", "procedure,_shortened": "as §1"}, "Plasmodium berghei [3]": {"system": "Plasmodium berghei", "assay": "Antimalarial activity against Plasmodium berghei infected in Swiss Webster mouse assessed as mouse survival rate at 1 mg/kg administered once daily via oral gavage for 4 consecutive days beginning 1 hr after infection measured on day 5 post infection relative to control", "format": "functional", "procedure,_shortened": "as §1"}, "Plasmodium berghei [4]": {"system": "Plasmodium berghei", "assay": "Antimalarial activity against Plasmodium berghei infected in Swiss Webster mouse assessed as mouse survival rate at 0.3 mg/kg administered once daily via oral gavage for 4 consecutive days beginning 1 hr after infection measured on day 4 post infection relative to control", "format": "functional", "procedure,_shortened": "as §1"}, "Salmonella typhimurium [5]": {"system": "Salmonella typhimurium", "assay": "Genotoxicity in Salmonella typhimurium TA1535 assessed as number of revertants per plate at 5000 ug/plate in presence of rat liver S9 fraction by Ames test (reference value: 10)", "format": "toxicity", "settings": "salmonella enterica subsp. enterica serovar typhimurium"}, "Rattus norvegicus [6]": {"system": "Rattus norvegicus", "assay": "Genotoxicity in rat assessed as micronucleated polychromatic erythrocytes in bone marrow at 1000 mg/kg administered via oral gavage measured after 24 hrs post dose by micronucleus assay (reference value: 0.07 +/- 0.05%)", "format": "toxicity, organism-based", "settings": "in vivo"}, "Lymphocyte [7]": {"system": "Lymphocyte", "assay": "Genotoxicity in human lymphocytes assessed as replication index at 160 ug/mL after 3 hrs in presence of rat liver S9 fraction by micronucleus assay relative to control", "format": "toxicity, cell-based", "settings": "s9, 3 h", "procedure,_shortened": "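Human lymphocytes exposed for 3 h with or without rat liver S9, or 28 h without S9, with 1% DMSO as vehicle control. Replication index = (binucleated + 2 × multinucleated cells)/total cells. Cytotoxicity (%) = 100 − (RI treated/RI vehicle) × 100.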"}, "[8]": {"assay": "Clearance in Beagle dog at 5 mg/kg, iv by HPLC/MS analysis", "format": "ADME, organism-based, Canis lupus familiaris", "settings": "in vivo", "procedure,_shortened": "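Female CD-1 mice, male SD rats and beagle dogs received 5 mg/kg either iv or by oral gavage. Vehicle was PEG 300/propylene glycol/water (55/25/20, pH 6). Blood was sampled and drug measured by HPLC-MS/MS.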"}, "Salmonella typhimurium [9]": {"system": "Salmonella typhimurium", "assay": "Genotoxicity in Salmonella typhimurium TA100 assessed as number of revertants per plate at 150 ug/plate in presence of rat liver S9 fraction by Ames test (reference value: 141 +/- 1)", "format": "toxicity", "settings": "salmonella enterica subsp. enterica serovar typhimurium"}, "Salmonella typhimurium [10]": {"system": "Salmonella typhimurium", "assay": "Genotoxicity in Salmonella typhimurium TA1537 assessed as number of revertants per plate at 5000 ug/plate in presence of rat liver S9 fraction by Ames test (reference value: 11 +/- 4)", "format": "toxicity", "settings": "salmonella enterica subsp. enterica serovar typhimurium"}, "Salmonella typhimurium [11]": {"system": "Salmonella typhimurium", "assay": "Genotoxicity in Salmonella typhimurium TA1535 assessed as number of revertants per plate at 50 ug/plate in absence of rat liver S9 fraction by Ames test (reference value: 10 +/- 3)", "format": "toxicity", "settings": "salmonella enterica subsp. enterica serovar typhimurium"}, "Escherichia coli": {"system": "Escherichia coli", "assay": "Genotoxicity in Escherichia coli WP2uvrA assessed as number of revertants per plate at 50 ug/plate in absence of rat liver S9 fraction by Ames test (reference value: 45 +/- 9)", "format": "toxicity"}, "[12]": {"assay": "Tmax in Beagle dog plasma at 5 mg/kg, po via gavage by HPLC/MS analysis", "format": "ADME, organism-based, Canis lupus familiaris"}, "Salmonella typhimurium [13]": {"system": "Salmonella typhimurium", "assay": "Genotoxicity in Salmonella typhimurium TA1537 assessed as number of revertants per plate at 1.5 ug/plate in absence of rat liver S9 fraction by Ames test (reference value: 19 +/- 9)", "format": "toxicity", "settings": "salmonella enterica subsp. enterica serovar typhimurium"}, "Lymphocyte [14]": {"system": "Lymphocyte", "assay": "Genotoxicity in human lymphocytes assessed as increase in frequency of micronucleated cells at 40 ug/mL after 28 hrs in absence of rat liver S9 fraction by micronucleus assay (reference value: 0.74%)", "format": "toxicity, cell-based"}, "Salmonella typhimurium [15]": {"system": "Salmonella typhimurium", "assay": "Genotoxicity in Salmonella typhimurium TA100 assessed as number of revertants per plate at 1.5 ug/plate in presence of rat liver S9 fraction by Ames test (reference value: 141 +/- 1)", "format": "toxicity", "settings": "salmonella enterica subsp. enterica serovar typhimurium"}, "Rattus norvegicus [16]": {"system": "Rattus norvegicus", "assay": "Genotoxicity in rat assessed as change in polychromatic erythrocytes in bone marrow at 2000 mg/kg administered via oral gavage measured after 48 hrs post dose by micronucleus assay relative to control", "format": "toxicity, organism-based", "settings": "in vivo"}, "Salmonella typhimurium [17]": {"system": "Salmonella typhimurium", "assay": "Genotoxicity in Salmonella typhimurium TA98 assessed as number of revertants per plate at 15 ug/plate in absence of rat liver S9 fraction by Ames test (reference value: 14 +/- 6)", "format": "toxicity", "settings": "salmonella enterica subsp. enterica serovar typhimurium"}, "[18]": {"assay": "Volume of distribution at steady state in Beagle dog at 5 mg/kg, iv by HPLC/MS analysis", "format": "ADME, organism-based, Canis lupus familiaris", "settings": "in vivo, read-out: Vdss"}, "Salmonella typhimurium [19]": {"system": "Salmonella typhimurium", "assay": "Genotoxicity in Salmonella typhimurium TA100 assessed as number of revertants per plate at 1.5 ug/plate in absence of rat liver S9 fraction by Ames test (reference value: 154 +/- 9)", "format": "toxicity", "settings": "salmonella enterica subsp. enterica serovar typhimurium"}, "[20]": {"assay": "Tmax in Sprague-Dawley rat plasma at 5 mg/kg, po via gavage by HPLC/MS analysis", "format": "ADME, organism-based"}, "Salmonella typhimurium [21]": {"system": "Salmonella typhimurium", "assay": "Genotoxicity in Salmonella typhimurium TA1535 assessed as number of revertants per plate at 5 ug/plate in absence of rat liver S9 fraction by Ames test (reference value: 10 +/- 3)", "format": "toxicity", "settings": "salmonella enterica subsp. enterica serovar typhimurium"}, "Lymphocyte [22]": {"system": "Lymphocyte", "assay": "Genotoxicity in human lymphocytes assessed as increase in frequency of micronucleated cells at 160 ug/mL after 3 hrs in absence of rat liver S9 fraction by micronucleus assay (reference value: 0.99%)", "format": "toxicity, cell-based"}, "[23]": {"assay": "Oral bioavailability in Beagle dog at 5 mg/kg by HPLC/MS analysis", "format": "ADME, organism-based, Canis lupus familiaris", "settings": "in vivo", "procedure,_shortened": "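Female CD-1 mice, male SD rats or beagle dogs given 5 mg/kg by iv injection or oral gavage. Formulation was PEG300/propylene glycol/water 55/25/20, pH 6. Blood samples analysed by HPLC–MS/MS; parameters include AUC0-inf extrapolated to infinity and terminal half-life.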"}, "Salmonella typhimurium [24]": {"system": "Salmonella typhimurium", "assay": "Genotoxicity in Salmonella typhimurium TA98 assessed as number of revertants per plate at 1.5 ug/plate in absence of rat liver S9 fraction by Ames test (reference value: 14 +/- 6)", "format": "toxicity", "settings": "salmonella enterica subsp. enterica serovar typhimurium"}, "Lymphocyte [25]": {"system": "Lymphocyte", "assay": "Genotoxicity in human lymphocytes assessed as increase in frequency of micronucleated cells at 80 ug/mL after 3 hrs in absence of rat liver S9 fraction by micronucleus assay (reference value: 0.99%)", "format": "toxicity, cell-based"}, "Salmonella typhimurium [26]": {"system": "Salmonella typhimurium", "assay": "Genotoxicity in Salmonella typhimurium TA98 assessed as number of revertants per plate at 150 ug/plate in absence of rat liver S9 fraction by Ames test (reference value: 14 +/- 6)", "format": "toxicity", "settings": "salmonella enterica subsp. enterica serovar typhimurium"}, "Salmonella typhimurium [27]": {"system": "Salmonella typhimurium", "assay": "Genotoxicity in Salmonella typhimurium TA1537 assessed as number of revertants per plate at 150 ug/plate in absence of rat liver S9 fraction by Ames test (reference value: 19 +/- 9)", "format": "toxicity", "settings": "salmonella enterica subsp. enterica serovar typhimurium"}, "Salmonella typhimurium [28]": {"system": "Salmonella typhimurium", "assay": "Genotoxicity in Salmonella typhimurium TA98 assessed as number of revertants per plate at 5 ug/plate in absence of rat liver S9 fraction by Ames test (reference value: 14 +/- 6)", "format": "toxicity", "settings": "salmonella enterica subsp. enterica serovar typhimurium"}, "Salmonella typhimurium [29]": {"system": "Salmonella typhimurium", "assay": "Genotoxicity in Salmonella typhimurium TA1535 assessed as number of revertants per plate at 500 ug/plate in absence of rat liver S9 fraction by Ames test (reference value: 10 +/- 3)", "format": "toxicity", "settings": "salmonella enterica subsp. enterica serovar typhimurium"}}}
{"smiles": "Cc1c(Oc2cnc(C(=O)NC(C)CO)cn2)ccc2c1B(O)OC2", "note": "(stereo not given)", "values": [{"measurement": "survival at 0.3 mg/kg", "setting": "Plasmodium berghei [1]", "value": 0, "unit": "%"}, {"measurement": "survival at 1 mg/kg", "setting": "Plasmodium berghei [2]", "value": 20, "unit": "%"}, {"measurement": "survival at 1 mg/kg", "setting": "Plasmodium berghei [3]", "value": 20, "unit": "%"}, {"measurement": "survival at 0.3 mg/kg", "setting": "Plasmodium berghei [4]", "value": 100, "unit": "%"}]}
{"smiles": "Cc1c(Oc2cnc(C(=O)N3CC(C)(O)C3)cn2)ccc2c1B(O)OC2", "values": [{"measurement": "Activity", "setting": "Salmonella typhimurium [5]", "value": 6}, {"measurement": "Activity", "setting": "Rattus norvegicus [6]", "value": 0.08, "unit": "%"}, {"measurement": "Activity", "setting": "Lymphocyte [7]", "value": 8, "unit": "%"}, {"measurement": "clearance", "setting": "[8]", "value": 0.505, "unit": "mL/min/kg"}, {"measurement": "Activity", "setting": "Salmonella typhimurium [9]", "value": 154}, {"measurement": "Activity", "setting": "Salmonella typhimurium [10]", "value": 9}, {"measurement": "Activity", "setting": "Salmonella typhimurium [11]", "value": 8}, {"measurement": "Activity", "setting": "Escherichia coli", "value": 35}, {"measurement": "Tmax", "setting": "[12]", "value": 1.2, "unit": "h"}, {"measurement": "Activity", "setting": "Salmonella typhimurium [13]", "value": 15}, {"measurement": "Activity", "setting": "Lymphocyte [14]", "value": 1.18, "unit": "%"}, {"measurement": "Activity", "setting": "Salmonella typhimurium [15]", "value": 150}, {"measurement": "Activity", "setting": "Rattus norvegicus [16]", "value": -12, "unit": "%"}, {"measurement": "Activity", "setting": "Salmonella typhimurium [17]", "value": 15}, {"measurement": "Vd", "setting": "[18]", "value": 0.29, "unit": "L/kg"}, {"measurement": "Activity", "setting": "Salmonella typhimurium [19]", "value": 144}, {"measurement": "Tmax", "setting": "[20]", "value": 3.5, "unit": "h"}, {"measurement": "Activity", "setting": "Salmonella typhimurium [21]", "value": 8}, {"measurement": "Activity", "setting": "Lymphocyte [22]", "value": 1.18, "unit": "%"}, {"measurement": "bioavailability", "setting": "[23]", "value": 127, "unit": "%"}, {"measurement": "Activity", "setting": "Salmonella typhimurium [24]", "value": 15}, {"measurement": "Activity", "setting": "Lymphocyte [25]", "value": 0.81, "unit": "%"}, {"measurement": "Activity", "setting": "Salmonella typhimurium [26]", "value": 13}, {"measurement": "Activity", "setting": "Salmonella typhimurium [27]", "value": 15}, {"measurement": "Activity", "setting": "Salmonella typhimurium [28]", "value": 12}, {"measurement": "Activity", "setting": "Salmonella typhimurium [29]", "value": 5}]}
